ChEMBL document CHEMBL3112482, “Nonclassical antifolates, part 5. Benzodiazepine analogs as a new class of DHFR inhibitors: synthesis, antitumor testing and molecular modeling study” (Eur J Med Chem, 2014)

How the values were obtained:
Format in all cases: functional
[1] = Cytotoxicity against human CNS cancer cells at 10 uM after 48 hrs; conditions: Cancer cell lines
[2] = Cytotoxicity against human breast cancer cells at 10 uM after 48 hrs; conditions: Cancer cell lines
In short: (§1)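 Single-dose primary screen in the NCI 60 human tumour cell line panel, run at the NCI facility. The panel covers nine subpanels: leukaemia, non-small cell lung, colon, CNS, melanoma, ovarian, renal, prostate and breast. Read-out was percent growth of treated cells, shown as a mean graph and reported as percent growth inhibition.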

[3] = Cytotoxicity against human prostate cancer cells at 10 uM after 48 hrs; conditions: Cancer cell lines
[4] = Cytotoxicity against human melanoma cells at 10 uM after 48 hrs; conditions: Melanoma cell; in short: as §1
[5] = Cytotoxicity against human renal cancer cells at 10 uM after 48 hrs; conditions: Cancer cell lines
[6] = Cytotoxicity against human leukemia cells at 10 uM after 48 hrs; conditions: Leukemia cell
[7] = Cytotoxicity against human non-small cell lung cancer cells at 10 uM after 48 hrs; conditions: Cancer cell lines; in short: as §1
[8] = Cytotoxicity against human colon cancer cells at 10 uM after 48 hrs; conditions: Cancer cell lines; in short: as §1
[9] = read-out: LC50 (the source's name)

With `O=c1[nH]cc(F)c(=O)[nH]1` [FLUOROURACIL] the TGI [1] was > 100 µM, the CC50 [1, 9] was > 100 µM and the GI50 [2] was 76.4 µM. The TGI [2] was > 100 µM, the GI50 [3] was 22.7 µM and the TGI [3] was > 100 µM. For the same compound, the GI50 [4] was 70.6 µM, the TGI [4] was > 100 µM and the CC50 [4, 9] was > 100 µM. For the same compound, the CC50 [5] was > 100 µM, the GI50 [5] was 45.6 µM and the TGI [5] was > 100 µM. The TGI [6] was > 100 µM, the GI50 [7] was > 100 µM and the TGI [7] was > 100 µM. The CC50 [7, 9] was > 100 µM, the GI50 [8] was 8.4 µM and the TGI [8] was > 100 µM. For the same compound, the CC50 [8, 9] was > 100 µM.
